Data: ChEMBL document CHEMBL1681759, “Synthesis and biological evaluation of benzimidazole-5-carbohydrazide derivatives as antimalarial, cytotoxic and antitubercular agents” (Bioorg Med Chem, 2011)
In brackets after ≈: the same amount, converted by molar mass.

Legend:
[1] = test system: K562; test: Cytotoxicity against human K562 cells assessed as growth inhibition after 48 hrs by sulforhodamine B assay; assay type: functional; settings: K562, 48 h
Summary of the method: (§1)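 Cells were exposed to serial compound dilutions in 96-well plates for 48 h at 37 °C alongside solvent controls. Growth was read colorimetrically by sulforhodamine B. GI50 is the concentration giving a 50% reduction in absorbance versus solvent-treated controls, derived by linear regression.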

[2] = test system: DU-145; test: Cytotoxicity against human DU145 cells assessed as growth inhibition after 48 hrs by sulforhodamine B assay; assay type: functional; settings: DU-145, 48 h; summary of the method: as §1
[3] = Cytotoxicity against african green monkey Vero cells assessed as growth inhibition after 48 hrs by sulforhodamine B assay; assay type: cell-based; settings: chlorocebus sabaeus; summary of the method: as §1
[4] = test system: Mycobacterium tuberculosis; test: Antimycobacterial activity against Mycobacterium tuberculosis H37Rv after 5 days by tetrazolium microplate assay; assay type: functional; settings: 120 h
Summary of the method: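 Tetrazolium microplate assay run in 7H9GC broth. DMSO stocks (4 mg/mL) were diluted to final 0.4–25 µg/mL. Isoniazid (0.125–32 µg/mL) and rifampin (0.063–16 µg/mL) were positive controls; inoculum-only and DMSO controls were included. Plates were incubated 5 days at 37 °C, then an MTT-Tween 80 mix was added and incubation continued 24 h at 37 °C. Run in triplicate. MIC = lowest concentration preventing the yellow-to-purple colour change.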

[5] = Inhibition of beta-hematin formation assessed as inhibition of […] polymerization at […] after 48 hrs; assay type: functional
Summary of the method: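 Hemin chloride (50 µL, 4 mM in DMSO) was mixed in triplicate with compound in DMSO; water or DMSO served as controls. Reaction was started with acetate buffer (0.2 M, pH 4.4) and run 37 °C for 48 h. The pellet was DMSO-washed twice, dissolved in 0.2 N NaOH, diluted 1:2 in 0.1 N NaOH, and read at 405 nm as % inhibition of FP polymerization.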

[6] = test system: HT-29; test: Cytotoxicity against human HT-29 cells assessed as growth inhibition after 48 hrs by sulforhodamine B assay; assay type: functional; settings: HT-29, 48 h; summary of the method: as §1
[7] = test system: M14; test: Cytotoxicity against human M14 cells assessed as growth inhibition after 48 hrs by sulforhodamine B assay; assay type: functional; settings: M14, 48 h; summary of the method: as §1
[8] = test system: Plasmodium berghei; test: Antimalarial activity against chloroquine-susceptible Plasmodium berghei ANKA infected in Balb-C mouse assessed as inhibition parasitemia at 20 mg/kg, ip qd for 4 days […]; assay type: functional; settings: 96 h, route intraperitoneal
Summary of the method: (§2)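 Balb-C mice (18–23 g, n = 6) were infected iv in the caudal vein with 10⁶ P. berghei ANKA-infected RBCs. Dosing started 2 h post-infection: 20 mg/kg ip once daily for 4 days, DMSO stock diluted in Saline-Tween 20 (2%). Chloroquine 25 mg/kg served as positive control; untreated mice were controls. Parasitemia was read on day 4 from Giemsa smears, and survival days were recorded.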

[9] = test system: Plasmodium berghei; test: Antimalarial activity against chloroquine-susceptible Plasmodium berghei ANKA infected in Balb-C mouse; assay type: functional, organism-based; summary of the method: as §2
[10] = test system: MCF7; test: Cytotoxicity against human MCF7 cells assessed as growth inhibition after 48 hrs by sulforhodamine B assay; assay type: functional; settings: MCF7, 48 h; summary of the method: as §1
[11] = Cytotoxicity against mouse 3T3 cells assessed as growth inhibition after 48 hrs by sulforhodamine B assay; assay type: cell-based; settings: NIH3T3 cells; summary of the method: as §1
[12] = test system: Plasmodium berghei; test: Antimalarial activity against chloroquine-susceptible Plasmodium berghei ANKA infected in Balb-C mouse assessed as mouse survival days at 20 mg/kg, ip qd for 4 days […] relative to untreated control; assay type: functional; settings: route intraperitoneal
[13] = test system: NCI-H460; test: Cytotoxicity against human H460 cells assessed as growth inhibition after 48 hrs by sulforhodamine B assay; assay type: functional; settings: NCI-H460, 48 h; summary of the method: as §1
[14] = test system: Plasmodium berghei; test: Antimalarial activity against chloroquine-susceptible Plasmodium berghei ANKA assessed as inhibition of trophozoite extract-mediated mouse hemoglobin hydrolysis at 10 mM after 18 hrs by SDS-PAGE; assay type: functional
Summary of the method: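 Trophozoite extract came from P. berghei-infected mouse blood at 30–50% parasitemia: RBCs percoll-purified (80–70%), saponin-lysed, then freeze–thawed three times. Substrate was native haemoglobin from uninfected mouse erythrocytes lysed in water. The mix held GSH and acetate buffer (0.2 M, pH 5.4). Compound was added in DMSO and incubated 37 °C, 18 h. Reactions were stopped with reduced sample buffer.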

Row | Structure (SMILES) | GI50 [1] | GI50 [2] | GI50 at 48 h [3] | MIC [4] | inhibition [5] | GI50 [6] | GI50 [7] | inhibition in vivo at 20 mg/kg [8] | IC50 [9] | GI50 [10] | GI50 at 48 h [11] | Survival [12] | GI50 [13] | inhibition at 10000 µM [14]
1 | O=C(NNC(=O)c1ccc2[nH]c(-c3ccc([N+](=O)[O-])o3)nc2c1)c1cccc(Oc2ccccc2)c1 | > 7.8 µg/mL | > 7.8 µg/mL | > 7.8 µg/mL | > 25 µg/mL | 84.6% | > 7.8 µg/mL | > 7.8 µg/mL | 12.9% | 14.1 µM | > 7.8 µg/mL | > 7.8 µg/mL | 10.6 days | > 7.8 µg/mL | –
2 | O=C(NNC(=O)c1ccc2[nH]c(-c3ccc([N+](=O)[O-])s3)nc2c1)c1cccc(Oc2ccccc2)c1 | – | – | – | – | 76.5% | – | – | 7.28% | 19.1 µM | – | – | 11 days | – | 0%
3 | O=C(NNC(=O)c1cc2ccccc2cc1O)c1ccc2[nH]c(-c3ccc([N+](=O)[O-])s3)nc2c1 | 31.2 µg/mL (≈ 66 µM) | 62.5 µg/mL (≈ 132 µM) | 31.2 µg/mL (≈ 66 µM) | > 25 µg/mL | 75.8% | 62.5 µg/mL (≈ 132 µM) | 62.5 µg/mL (≈ 132 µM) | 1.8% | 11.1 µM | 62.5 µg/mL (≈ 132 µM) | 31.2 µg/mL (≈ 66 µM) | 18.8 days | 62.5 µg/mL (≈ 132 µM) | 14.1%
4 | O=C(NNC(=O)c1cc2ccccc2cc1O)c1ccc2[nH]c(-c3ccc([N+](=O)[O-])o3)nc2c1 | – | – | – | – | 31.7% | – | – | – | – | – | – | – | – | 12.9%
5 | COc1cc(C(=O)NNC(=O)c2ccc3[nH]c(-c4ccc([N+](=O)[O-])o4)nc3c2)cc(OC)c1OC | 31.2 µg/mL (≈ 64.9 µM) | 15.6 µg/mL (≈ 32.5 µM) | 31.2 µg/mL (≈ 64.9 µM) | > 25 µg/mL | 69.4% | 31.2 µg/mL (≈ 64.9 µM) | 15.6 µg/mL (≈ 32.5 µM) | 9.4% | 14.4 µM | 31.2 µg/mL (≈ 64.9 µM) | 31.2 µg/mL (≈ 64.9 µM) | 12.2 days | 31.2 µg/mL (≈ 64.9 µM) | 0%
6 | CO[C@H]1/C=C/O[C@@]2(C)Oc3c(C)c(O)c4c(O)c(c(/C=N/N5CCN(C)CC5)c(O)c4c3C2=O)NC(=O)/C(C)=C\C=C\[C@H](C)[C@H](O)[C@@H](C)[C@@H](O)[C@@H](C)[C@H](OC(C)=O)[C@@H]1C [RIFAMPIN] | – | – | – | 0.063 µg/mL (≈ 0.0766 µM) | – | – | – | – | – | – | – | – | – | –
7 | CCN(CC)CCCC(C)Nc1ccnc2cc(Cl)ccc12 (centres undefined) [CHLOROQUINE] | – | – | – | – | 94.2% | – | – | 1.3% | – | – | – | >30 days | – | 24.1%
8 | O=C(NNC(=O)c1ccc2[nH]c(-c3ccc([N+](=O)[O-])o3)nc2c1)c1cccc(Cl)c1 | – | – | – | – | 73.4% | – | – | 3.38% | 10.3 µM | – | – | 12.4 days | – | 39%
9 | COc1ccc(C(=O)NNC(=O)c2ccc3[nH]c(-c4ccc([N+](=O)[O-])s4)nc3c2)cc1OC | – | – | – | – | 70.8% | – | – | 16.1% | 21.4 µM | – | – | 13.8 days | – | 38.2%
10 | O=C(NNC(=O)c1ccc2[nH]c(-c3ccc([N+](=O)[O-])s3)nc2c1)c1ccc(Cl)cc1 | – | – | – | – | 25.5% | – | – | 13.5% | – | – | – | 10.8 days | – | 12.7%
11 | O=C(NNC(=O)c1ccc2[nH]c(-c3ccc([N+](=O)[O-])o3)nc2c1)c1ccccc1 | 15.6 µg/mL (≈ 39.9 µM) | 15.6 µg/mL (≈ 39.9 µM) | 31.2 µg/mL (≈ 79.9 µM) | 12.5 µg/mL (≈ 31.9 µM) | 79.2% | 31.2 µg/mL (≈ 79.9 µM) | 15.6 µg/mL (≈ 39.9 µM) | 10.1% | 10.9 µM | 62.5 µg/mL (≈ 160 µM) | 31.2 µg/mL (≈ 79.9 µM) | 13.6 days | 62.5 µg/mL (≈ 160 µM) | 0%
12 | CC(=O)N[C@@H](CC(C)C)C(=O)N[C@@H](CC(C)C)C(=O)N[C@H](C=O)CCCNC(=N)N [LEUPEPTIN] | – | – | – | – | – | – | – | – | – | – | – | – | – | 91.6%
13 | O=CNNC(=O)c1ccc2[nH]c(-c3ccc([N+](=O)[O-])s3)nc2c1 | – | – | – | – | 87.4% | – | – | 18.7% | 9.88 µM | – | – | 10.04 days | – | 36.2%
14 | O=C(NNC(=O)c1ccc2[nH]c(-c3ccc([N+](=O)[O-])s3)nc2c1)c1cccc(Cl)c1 | – | – | – | – | 78.6% | – | – | 27.2% | 16 µM | – | – | 7.4 days | – | 44.9%
15 | O=CNNC(=O)c1ccc2[nH]c(-c3ccc([N+](=O)[O-])o3)nc2c1 | 31.2 µg/mL (≈ 99.1 µM) | 15.6 µg/mL (≈ 49.6 µM) | 62.5 µg/mL (≈ 198 µM) | > 25 µg/mL | 94% | 62.5 µg/mL (≈ 198 µM) | 31.2 µg/mL (≈ 99.1 µM) | 25.8% | 8.63 µM | 62.5 µg/mL (≈ 198 µM) | 62.5 µg/mL (≈ 198 µM) | 8.2 days | 31.2 µg/mL (≈ 99.1 µM) | 24.2%
16 | CC(C)CC(=O)N[C@H](C(=O)N[C@H](C(=O)N[C@@H](CC(C)C)[C@@H](O)CC(=O)N[C@@H](C)C(=O)N[C@@H](CC(C)C)[C@@H](O)CC(=O)O)C(C)C)C(C)C [PEPSTATIN] | – | – | – | – | – | – | – | – | – | – | – | – | – | 95.5%
17 | NNC(=O)c1ccncc1 [ISONIAZID] | – | – | – | 0.125 µg/mL (≈ 0.911 µM) | – | – | – | – | – | – | – | – | – | –
18 | COc1cccc(C(=O)NNC(=O)c2ccc3[nH]c(-c4ccc([N+](=O)[O-])o4)nc3c2)c1 | 15.6 µg/mL (≈ 37.1 µM) | 15.6 µg/mL (≈ 37.1 µM) | 31.2 µg/mL (≈ 74.2 µM) | 25 µg/mL (≈ 59.3 µM) | 72.4% | 31.2 µg/mL (≈ 74.2 µM) | 7.81 µg/mL (≈ 18.5 µM) | 5.98% | 13.1 µM | 15.6 µg/mL (≈ 37.1 µM) | 15.6 µg/mL (≈ 37.1 µM) | 11.8 days | 62.5 µg/mL (≈ 148 µM) | 2.82%
19 | COc1ccc(C(=O)NNC(=O)c2ccc3[nH]c(-c4ccc([N+](=O)[O-])o4)nc3c2)cc1OC | 15.6 µg/mL (≈ 34.6 µM) | 15.6 µg/mL (≈ 34.6 µM) | 62.5 µg/mL (≈ 138 µM) | > 25 µg/mL | 94.8% | 15.6 µg/mL (≈ 34.6 µM) | 15.6 µg/mL (≈ 34.6 µM) | 4.8% | 8.71 µM | 31.2 µg/mL (≈ 69.2 µM) | 31.2 µg/mL (≈ 69.2 µM) | 12.2 days | 15.6 µg/mL (≈ 34.6 µM) | 34.5%
20 | COc1cc(C(=O)NNC(=O)c2ccc3[nH]c(-c4ccc([N+](=O)[O-])s4)nc3c2)cc(OC)c1OC | 31.2 µg/mL (≈ 62.8 µM) | 62.5 µg/mL (≈ 126 µM) | 31.2 µg/mL (≈ 62.8 µM) | > 25 µg/mL | 92.4% | 62.5 µg/mL (≈ 126 µM) | 62.5 µg/mL (≈ 126 µM) | 9.36% | 9.56 µM | 31.2 µg/mL (≈ 62.8 µM) | 31.2 µg/mL (≈ 62.8 µM) | 10 days | 62.5 µg/mL (≈ 126 µM) | –
21 | O=C(NNC(=O)c1ccc2[nH]c(-c3ccc([N+](=O)[O-])o3)nc2c1)c1ccc(Cl)cc1 | – | – | – | – | 59.6% | – | – | 27.4% | 23.4 µM | – | – | 9.8 days | – | 33.8%
22 | O=C(NNC(=O)c1ccc2[nH]c(-c3ccc([N+](=O)[O-])s3)nc2c1)c1ccccc1 | – | – | – | – | 86.2% | – | – | 10.1% | 10.8 µM | – | – | 12 days | – | 39.2%
23 | O=C(O)c1ccc2[nH]c(-c3ccc([N+](=O)[O-])s3)nc2c1 | – | – | – | – | 57.6% | – | – | 11.5% | 21.1 µM | – | – | 12.2 days | – | 0%
